Data set [1] has as its target T1, UDP-glucuronosyltransferase 2B4 (Homo sapiens, UniProt P06133).
T1 sequence (P06133 whole entry): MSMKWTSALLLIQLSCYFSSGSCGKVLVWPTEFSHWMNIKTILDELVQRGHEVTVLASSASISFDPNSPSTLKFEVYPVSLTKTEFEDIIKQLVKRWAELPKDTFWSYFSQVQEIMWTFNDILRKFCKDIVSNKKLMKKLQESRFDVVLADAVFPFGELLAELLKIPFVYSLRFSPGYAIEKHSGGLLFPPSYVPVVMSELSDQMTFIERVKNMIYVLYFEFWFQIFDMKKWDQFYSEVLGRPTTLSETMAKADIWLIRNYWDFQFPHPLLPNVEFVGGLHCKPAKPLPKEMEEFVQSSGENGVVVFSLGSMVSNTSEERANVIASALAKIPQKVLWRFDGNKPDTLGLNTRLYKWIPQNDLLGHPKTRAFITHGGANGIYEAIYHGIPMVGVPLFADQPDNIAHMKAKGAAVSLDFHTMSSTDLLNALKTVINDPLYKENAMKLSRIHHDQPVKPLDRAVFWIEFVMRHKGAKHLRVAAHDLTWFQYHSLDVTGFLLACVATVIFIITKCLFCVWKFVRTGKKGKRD
The experiment in a line: Activity of human UGT2B4 expressed in microsomes isolated from baculovirus infected insect cell assessed as enzyme-mediated (2S,3S,4S,5R,6R)-3,4,5-trihydroxy-6-(5-(4-((6-methoxy-1-methyl-1H-benzo[d]imidazol-2-yl)methoxy)benzyl)-2,4-dioxothiazolidin-3-yl)tetrahydro-2H-pyran-2-carboxylic acid formation at 20 uM after 4 hrs by radio-HPLC/LC-MS/MS analysis in presence of UDPGA. Type of data set: ADME.

In data set [2] the target is Cytochrome P450 2C9 (Homo sapiens, UniProt P11712). The data set can be described thus: Activity of human CYP2C9 expressed in microsomes isolated from baculovirus infected insect cell assessed as enzyme-mediated 2-mercapto-3-(4-((6-methoxy-1-methyl-1H-benzo[d]imidazol-2-yl)methoxy)phenyl)propanoic acid formation at 20 uM after 2 hrs by radio-HPLC/LC-MS/MS analysis in presence of NADPH-generating system. Type of data set: ADME. The method, boiled down: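 Baculovirus-insect-cell microsomes expressing the human CYP (1 mg/ml protein) were incubated with [14C]rivoglitazone (20 μM) in 50 mM potassium phosphate (pH 7.4) or 100 mM Tris-HCl (pH 7.5) with an NADPH-generating system (2 mM NADP+, 20 mM glucose 6-phosphate, 2 units/ml G6PDH, 10 mM MgCl2) for 2 h at 37°C. Insect-cell control supersomes served as the control. Reactions were stopped with acetonitrile, and the concentrated supernatants were analysed by radio-HPLC, LC-MS and LC-MS/MS.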
Sequence of Cytochrome P450 2C9 (P11712 whole entry): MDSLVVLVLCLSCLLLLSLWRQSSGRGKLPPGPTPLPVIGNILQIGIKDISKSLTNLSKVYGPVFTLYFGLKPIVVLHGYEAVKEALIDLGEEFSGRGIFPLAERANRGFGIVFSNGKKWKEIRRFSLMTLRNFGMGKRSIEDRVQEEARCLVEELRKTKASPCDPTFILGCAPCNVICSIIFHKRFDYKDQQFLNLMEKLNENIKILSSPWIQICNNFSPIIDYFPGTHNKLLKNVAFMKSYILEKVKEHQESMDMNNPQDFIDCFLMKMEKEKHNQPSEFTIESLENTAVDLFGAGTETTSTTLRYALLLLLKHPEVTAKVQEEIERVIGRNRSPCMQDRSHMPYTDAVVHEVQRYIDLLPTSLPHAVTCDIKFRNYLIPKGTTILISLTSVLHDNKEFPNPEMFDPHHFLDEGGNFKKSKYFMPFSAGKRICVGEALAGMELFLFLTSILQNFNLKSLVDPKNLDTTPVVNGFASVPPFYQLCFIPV

Data set [3] in a line: Drug metabolism in monkey hepatocytes assessed as formation of (2S,3S,4S,5R,6R)-6-((1-carboxy-2-(4-((6-methoxy-1-methyl-1H-benzo[d]imidazol-2-yl)methoxy)phenyl)ethylthio)carbonylamino)-3,4,5-trihydroxytetrahydro-2H-pyran-2-carboxylic acid at 30 uM after 3 hrs by radio-HPLC/LC-MS/MS analysis in presence of UDPGA and UDPGA/SAM. The conditions noted are these: cynomolgus monkey.

Data set [4] can be described thus: Drug metabolism in cynomolgus monkey liver microsomes assessed as formation of 2-mercapto-3-(4-((6-methoxy-1-methyl-1H-benzo[d]imidazol-2-yl)methoxy)phenyl)propanoic acid at 20 uM after 2 to 4 hrs by radio-HPLC/LC-MS/MS analysis in presence of UDPGA, UDPGA/SAM and NADPH-generating system. Format: ADME, Macaca fascicularis. (Liver microsomes are vesicles of endoplasmic reticulum, rich in cytochrome P450 enzymes.)

Data set [5] has as its system Liver microsome. The data set can be described thus: Drug metabolism in human liver microsomes assessed as formation of (2S,3S,4S,5R,6R)-3,4,5-trihydroxy-6-(5-(4-((6-methoxy-1-methyl-1H-benzo[d]imidazol-2-yl)methoxy)benzyl)-2,4-dioxothiazolidin-3-yl)tetrahydro-2H-pyran-2-carboxylic acid at 20 uM after 4 hrs by radio-HPLC/LC-MS/MS analysis in presence of UDPGA and UDPGA/SAM. Type of data set: ADME.

Data set [6] addresses T2, Cytochrome P450 2C8 (Homo sapiens, UniProt P10632).
T2 sequence (P10632 whole entry): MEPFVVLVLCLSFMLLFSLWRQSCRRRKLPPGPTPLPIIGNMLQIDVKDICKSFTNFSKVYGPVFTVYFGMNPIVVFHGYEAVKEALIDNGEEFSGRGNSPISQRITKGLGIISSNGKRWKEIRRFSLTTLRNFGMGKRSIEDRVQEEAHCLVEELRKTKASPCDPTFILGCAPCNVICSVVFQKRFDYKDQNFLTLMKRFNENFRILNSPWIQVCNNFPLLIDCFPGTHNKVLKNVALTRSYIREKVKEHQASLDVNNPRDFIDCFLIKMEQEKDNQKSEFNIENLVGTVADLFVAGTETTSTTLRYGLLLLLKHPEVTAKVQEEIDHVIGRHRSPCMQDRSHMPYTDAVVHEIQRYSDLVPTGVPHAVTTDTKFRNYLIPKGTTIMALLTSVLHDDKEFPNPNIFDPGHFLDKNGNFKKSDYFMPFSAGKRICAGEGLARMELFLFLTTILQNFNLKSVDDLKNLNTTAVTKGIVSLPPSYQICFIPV
The experiment in a line: Activity of human CYP2C8 expressed in microsomes isolated from baculovirus infected insect cell assessed as enzyme-mediated 2-amino-3-((1-carboxy-2-(4-((6-methoxy-1-methyl-1H-benzo[d]imidazol-2-yl)methoxy)phenyl)ethyl)disulfanyl)propanoic acid formation at 20 uM after 2 hrs by radio-HPLC/LC-MS/MS analysis. Format: ADME. The method, boiled down: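 Baculovirus/insect-cell microsomes expressing single human CYPs, 1 mg/ml protein, with 50 mM potassium phosphate (pH 7.4) or 100 mM Tris-HCl (pH 7.5). NADPH-generating system: 2 mM NADP⁺, 20 mM glucose 6-phosphate, 2 units/ml G6PDH, 10 mM MgCl₂. [¹⁴C]rivoglitazone at 20 μM, 2 h at 37°C with shaking. Control used insect-cell control supersomes. Stopped with acetonitrile; supernatant concentrated under nitrogen; metabolites analysed by radio-HPLC, LC-MS and LC-MS/MS.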

Molecules are shown by their SMILES.

Take `COc1ccc2nc(COc3ccc(C[14CH]4SC(=O)NC4=O)cc3)n(C)c2c1.Cl` (racemic): the Drug metabolism entry is reported as “metabolite_not_detected” in data set [1]; “metabolite_detected” in data set [2]; “metabolite_detected” in data set [3]; “metabolite_detected” in data set [4]; “metabolite_detected” in data set [5]; “metabolite_not_detected” in data set [6].

Values taken from ChEMBL document CHEMBL3526048, “In vitro metabolism of rivoglitazone, a novel peroxisome proliferator-activated receptor γ agonist, in rat, monkey, and human liver microsomes and freshly isolated hepatocytes” (Drug Metab Dispos, 2011).
